Molecules are shown by their SMILES.

The source of these data is ChEMBL document CHEMBL4513216, “Probing the Open Global Health Chemical Diversity Library for Multistage-Active Starting Points for Next-Generation Antimalarials” (ACS Infect Dis, 2020).

A short description of this series: Toxicity liver stage against HepG2, at 10uM. To be noted: human, HepG2-A16-CD81EGFP cells; read-out: INHIBITION
The series is classed as cell-based. Also noted: test concentration 10 uM, cell line HepG2-A16-CD81EGFP. The gist of the method: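 Uninfected HepG2-A16-CD81EGFP cells, 3 × 10^3 per well, 1536-well, plated on prespotted compound at 10 μM final, parasite-free screening media added to match infected plates; puromycin 10 μM positive, DMSO 0.5% negative; run in parallel with 48 h PbLuc assay at 37 °C, 5% CO2; viability by CellTiter-Glo luminescence, normalized to controls.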
`Cc1cccc(OC2CCN(C(=O)NCc3cc[nH]n3)CC2)c1C`: the cytotoxicity at 10 µM worked out at 7.41%. As for `Cc1nc(NC(=O)c2c(-n3cnnn3)sc3c2CCC3)sc1C`, the cytotoxicity at 10 µM came out at 5.95%. As to `CCCSc1nn(CCN(C)C)c2nc3sc(C)c(CC)c3c(=O)n12`, the cytotoxicity at 10 µM came out at 16.4%. Then `CC(C)n1ncc2c1NC(=O)CC21C(=O)Nc2cc(Cl)cc(Cl)c21` (stereo not given), with 19.1%; and `Nc1nc2c(c(NC(=O)Nc3cccc(Cl)c3)n1)CCCC2`, with -2.8%. Then `CCc1cnc(N2CC[C@@H]3CN(C(=O)c4ccco4)CCO[C@@H]3C2)nc1`, with 9.22%.

For `CC(C)CNc1nc2c(cc1C(=O)NCC1CC1)CCNCC2`, the cytotoxicity at 10 µM is -2.79%. To `CCS(=O)(=O)N1CCc2ccc(NC(=O)Nc3cccc(SC)c3)cc21` belongs 37.7%; to `Cc1cc(C)n(C2=NC(NCCC(C)C)c3c(sc4c3CCCC4)N2)n1` (stereo not given), 25%.

As for `CCc1ccc(-c2cc(C(F)(F)F)nc(N3CCC(N)CC3)n2)cc1`, the cytotoxicity at 10 µM stood at 91.5%. Turning to `Cc1nn(C)c2c(=O)n(C(C)C)c(NCCc3ccccc3)nc12`, the cytotoxicity at 10 µM stood at 65.3%. To `CC(C)Nc1cc(-c2c[nH]nc2C2CCN(C(=O)C3CC3)C2)ccn1` (stereo not given) belongs 85%; to `COc1ccc(CC(=O)NC(C)c2nc3cccnc3n2C(C)C)cc1` (stereo not given), -11.7%; to `Cc1ncc(CN2CCOC(c3ccc(-c4ccccc4F)cn3)C2)s1` (stereo not given), -35.7%.

Turning to `CN(C)C(=O)C1CN(Cc2ccccn2)CCN(S(C)(=O)=O)C1` (stereo not given), the cytotoxicity at 10 µM came out at 26.9%. Then `Cc1cc(-c2cnc(NCc3ccncc3)nc2C(C)C)on1`, with 59.7%.

On to `CC(C)NC(=O)c1cc(-c2ccc(S(C)(=O)=O)cc2)c2cnn(C)c2n1`, for which the cytotoxicity at 10 µM stood at 8.3%. Then `CCN1CCC(NC(=O)CNC(C)Cn2cccn2)CC1` (stereo not given), with 9.19%; and `Cc1ccccc1CNc1ccc(S(N)(=O)=O)c(C(F)(F)F)c1`, with 22.2%; and `CCOCCOC(C)C(=O)Nc1nccn1Cc1ccccc1` (stereo not given), with 3.94%. Then `COCc1ccccc1NCc1csc(NC(C)=O)n1`, with -1.36%. To `O=C(NCC(=O)N1CCN(c2ccccc2)CC1)c1sccc1C1CC1` belongs -151%; to `CCC(C)c1csc(NC(=O)Cc2csc(-c3nnc[nH]3)n2)n1` (stereo not given), -29.6%; to `COCC1CN(c2ccc(C#N)c(Cl)c2)CCO1` (stereo not given), 4.86%. As to `CCOc1ccc(-c2nc(CN(C)Cc3c(C)noc3C)cs2)cc1`, the cytotoxicity at 10 µM was found to be 38.6%. To `Cc1nc(C)c(CNC(=O)N2CCN(c3ccc(Cl)cn3)CC2)s1` belongs 55.8%; to `COc1c(Cl)cccc1NCc1csc(NC(C)=O)n1`, 57.8%; to `COC(=O)CSCc1noc(-c2ccc(C)cc2)n1`, 4.13%.

For `CC(C)N(C)C(=O)c1ccc(CNc2ccncc2Cl)cc1`, the cytotoxicity at 10 µM came to 55.8%. Then `CCc1ncc(C(=O)NCCNc2ncnc3sccc23)s1`, with 49.6%; and `CCN(CC1CN(Cc2nc(C3CC3)no2)CCO1)c1cccnn1` (stereo not given), with 14.9%. Then `c1cc(CNCc2ccnc(N3CCCC3)c2)c2c(c1)OCCCO2`, with 26.6%. Then `O=C(CSc1nncs1)N1CCN(Cc2ccc(Cl)cc2)CC1`, with 21.9%; and `CCc1noc(C(C)N(C)CC(=O)Nc2ccc(Cl)c(C(F)(F)F)c2)n1` (stereo not given), with 50.1%; and `NC(=O)c1ccc(N2CCCCC2)c(NC(=O)c2ccc(F)cc2F)c1`, with -0.0472%. As for `CCc1nc(CN2CCCN(c3ncnc4ccsc34)CC2)no1`, the cytotoxicity at 10 µM was found to be 64.5%.

`Cc1nc(CN2CCN(c3ncnc4ccccc34)CC2)no1`: the cytotoxicity at 10 µM worked out at 61.5%. Then `CC(C)(C)OC(=O)N1CCCc2ccc(NCc3cc[nH]c3)cc21`, with 34.1%; and `COc1ccccc1CN(C)C(=O)CN1CC(n2nc(C)cc2C)C1`, with 21.3%; and `CCCc1n[nH]c(C2CN(C(=O)CCCn3ccnc3C)CCO2)n1` (stereo not given), with 6.03%. Then `N#Cc1cnc2ccccc2c1N1CCN(C(=O)C2CCC2)CC1`, with -2.3%; and `CN(CCN1CCCC1=O)S(=O)(=O)CC1CCCC1`, with 10.4%; and `CC1(C)CN=C(N2CCN(CCCN3CCOCC3)CC2)S1`, with -17.6%. Consider `CN(CCc1cccc2ccccc12)Cc1nc(N)nc(N(C)C)n1`, for which the cytotoxicity at 10 µM was determined as 4.19%. To `CN1CCN(C2CCN(c3ccnc(-c4ccccc4)n3)CC2)C1=O` belongs 59.7%; to `c1nc(NCC2(N3CCOCC3)CCSC2)c2sccc2n1` (stereo not given), 59.7%. Then `Cc1ccc(-c2nc(CN(Cc3cccs3)C3CCS(=O)(=O)C3)cs2)o1` (stereo not given), with 11.4%. Then `CC(C)CN1CCC(NC(C)c2ccccc2-n2cccn2)CC1` (stereo not given), with 1.06%; and `O=C(CN1CCCC(c2ccn[nH]2)C1)Nc1nc2c(s1)CCCC2` (stereo not given), with -43.3%. Take `COc1cc(CN(C)C(=O)Cc2c(C)nn(C)c2C)ccc1OC(F)F`: the cytotoxicity at 10 µM is 39.2%. To `CC(C)NC(=O)C1CN(C(=O)N(C)C)CC12CCOCC2` (stereo not given) belongs -110%; to `O=C(Nc1ccccc1)N1CCc2nc(C(=O)N3CCCC3)sc2CC1`, 11.3%. Then `CN(C)C(=O)CN1CCC2(COCc3cnc(-c4ccccc4)nc32)C1` (stereo not given), with -96.7%; and `COc1cc(N2CC[C@@H](O)[C@@H]2Cc2ccccc2)ncn1`, with -52.1%. Consider `FC(F)(F)c1cccc(OC2CCN(Cc3c[nH]cn3)CC2)c1`, for which the cytotoxicity at 10 µM was -47.8%.

Turning to `Cc1ccc(Sc2ccc(CN3CCC4(CCCNC4=O)C3)o2)cc1` (stereo not given), the cytotoxicity at 10 µM is -3.68%. On to `Clc1ccccc1C1(c2ccnc(C3CCCC3)n2)CCNCC1`, for which the cytotoxicity at 10 µM was 18.2%. Then `CNc1ccnc(N(C)Cc2cc(-c3cccs3)n[nH]2)n1`, with -4.57%; and `COc1ccnc(CN2CCCC(CCc3ccc(F)cc3)C2)c1OC` (stereo not given), with 50.4%; and `CCc1nc2c(N3CCC4(CC3)CC(=O)N(CC(C)C)C4)ncnc2o1`, with 16.2%. Then `Cc1nc(C2CCN(C)CC2)cc(N2CCOc3ccc(Cl)cc3C2)n1`, with -5.12%. Then `CCOc1ccc2[nH]c(=O)c(CN3CCN(S(N)(=O)=O)CC3)cc2c1`, with -6.39%; and `Cc1cccnc1NCCNC(=O)c1cnc(-c2ccccn2)nc1O`, with 26.4%.

`CCCNC(=O)c1ccc(S(=O)(=O)NCC2(COC)CCCC2)cc1`: the cytotoxicity at 10 µM was -31.2%.

With `CC(C)c1cc(C(=O)NCCc2nc3c(s2)CCC3)n(C)n1`, the cytotoxicity at 10 µM was determined as 54.2%. Then `CCc1nc2c(NCC3COc4ccccc4C3)ncnc2o1` (stereo not given), with 10.5%. To `Cc1cc(C(=O)NC2CCCc3c2cnn3-c2cccc(C)c2C)[nH]n1` (stereo not given) belongs 51.4%; to `C=Cc1ccc(CN2C(=O)C3(CCNCC3)Nc3ccccc32)cc1`, 3.39%; to `Cc1nc(C(=O)N2CCN(c3ccc(Cl)c(Cl)c3)CC2)cs1`, 2.35%. To `Cc1cccc2cc(CO)c(N3Cc4cnc(C(C)(C)C)nc4C3)nc12` belongs 10.6%; to `CC(C)(C)n1ncc2c1NC(=O)CC2c1cccc(F)c1` (stereo not given), -8.81%; to `Cc1ccc(-c2noc(CN3CC(n4cc(C)cn4)C3)n2)cc1`, -3.86%. In the case of `Cc1noc(NC(=O)c2cccc(Br)c2)n1`, the cytotoxicity at 10 µM was -5.3%.

For `CCCC1CCCN(Cc2csc(-c3ncccn3)n2)CC1` (stereo not given), the cytotoxicity at 10 µM is 13.6%. With `Cn1ncc(NCc2cccc(OCC(F)(F)F)c2)c(Cl)c1=O`, the cytotoxicity at 10 µM came out at 22.1%. For the molecule `COc1c(CNCc2ccnc(N3CCCCC3)c2)c(C)nn1C`, the cytotoxicity at 10 µM was found to be 10.1%. With `CC1CN(CC2CCCCC2)CCN1c1ccc2nncn2n1` (stereo not given), the cytotoxicity at 10 µM stood at 13.8%.

`Cc1nccn1CCCn1cncc1-c1ccc2c(c1)CCC(C)N2C` (stereo not given): the cytotoxicity at 10 µM is -4.98%. To `Cc1ccc(CN(CCCn2ccnc2)Cc2cc(F)ccc2F)s1` belongs -13.2%; to `Clc1cccc(N[C@H]2CCCN[C@H]2Cc2ccccc2)c1`, 89.4%; to `COc1ccc(-c2ccc(C3CNCCO3)nc2)cc1` (stereo not given), -8.88%.

`O=C(N1CCOCC1)[C@@]12CCO[C@@H]1CCN(Cc1cccc(F)c1)C2`: the cytotoxicity at 10 µM amounted to 10.8%. Then `CCS(=O)(=O)N1C[C@@H]2CN(Cc3cccs3)CCO[C@@H]2C1`, with -138%.

Regarding `CN(C)C(=O)c1n[nH]c2c1CN(Cc1nccs1)CC2`, the cytotoxicity at 10 µM is -150%. For the molecule `Fc1cccc(O[C@@H]2C[C@H]3CN(Cc4ccncc4)CCN3C2)c1`, the cytotoxicity at 10 µM is -143%.

Consider `O=c1ccc2c(n1CC1CC1)CCC(NCc1cccs1)C2` (stereo not given), for which the cytotoxicity at 10 µM was -111%. To `Cc1nccc(NCc2cncc3c2CCN(CC2CCOC2)C3)n1` (stereo not given) belongs -41.5%; to `CCCS(=O)(=O)N1CCC2(CC1)CN(CC1CCOC1)c1ccccc12` (stereo not given), -101%; to `O=C(c1ccco1)N1C[C@@H]2CCN(c3cccnc3)C[C@@H]2C1`, -68.3%.

As to `COCCN1CCC2(CC1)CC(N1CCOCC1)c1cc(C)ccc12` (stereo not given), the cytotoxicity at 10 µM was -106%. Then `O=C(NCc1cccnc1)[C@@H]1CC[C@@H]2[C@@H](CCN2c2ncccn2)O1`, with -68%; and `Cc1ccc(N2CCO[C@H]3CN(Cc4cccs4)C[C@H]32)nn1`, with -75.6%; and `Cc1noc([C@H]2C[C@H]3OCC[C@H]3N(C3CCC3)C2)n1`, with -129%. Then `Cc1ccc(N2CCC3(CN(Cc4ccncc4)CCC3(F)F)C2)nn1` (stereo not given), with 28.6%. Then `O=C(O)c1c(-c2cncnc2)ncc2c1CCN(Cc1cccnc1)C2`, with 10.6%.
